In ChEMBL document CHEMBL5506034, “Development of Inhibitors, Probes, and PROTAC Provides a Complete Toolbox to Study PARK7 in the Living Cell” (J Med Chem, 2024):
The source made the active and inactive calls. No cut-off for these calls is given here.

How the values were obtained:
[1] = molecular target: T1, Parkinson disease protein 7 (Homo sapiens) (UniProt Q99497); experiment: Binding affinity to recombinant human PARK7 incubated for 1 hrs by coomassie staining based SDS-PAGE fluorescence scanning analysis; details: dose 0.1-10 µM
T1 sequence (whole entry): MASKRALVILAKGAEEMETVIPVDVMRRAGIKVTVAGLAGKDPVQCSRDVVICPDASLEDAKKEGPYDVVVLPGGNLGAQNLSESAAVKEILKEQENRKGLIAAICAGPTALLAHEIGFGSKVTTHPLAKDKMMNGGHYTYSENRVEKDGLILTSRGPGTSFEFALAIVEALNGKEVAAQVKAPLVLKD

[2] = molecular target: T1, Parkinson disease protein 7 (Homo sapiens); experiment: Binding affinity to recombinant human PARK7 at 1 uM incubated for 1 hrs by coomassie staining based SDS-PAGE fluorescence scanning analysis relative to control
[3] = molecular target: T1, Parkinson disease protein 7 (Homo sapiens); experiment: Binding affinity to PARK7 in human A549 cells assessed as band shift at 5 uM incubated for 24 hrs by SDS-PAGE based fluorescence scanning immunoblotting analysis; type: cell-based
Procedure, shortened: (§1)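 Probes applied to intact HEK293T or A549 cells at 5 μM final for 24 h, then lysed. Read-out by SDS-PAGE fluorescence scan and immunoblot against PARK7, looking at the ~25 kDa labelled band, PARK7 band shift and extra bands.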

[4] = Drug penetration in human A549 cells at 5 uM incubated for 1 hrs by DAPI staining based confocal microscopic analysis; type: ADME, cell-based; details: a549, 1 h
Procedure, shortened: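 A549 cells incubated with probes at 5 μM final over a time course (1–24 h). For microscopy, cells on coverslips were fixed in 3.7% formaldehyde/PBS for 20 min, mounted with DAPI and imaged by confocal (63× oil). In parallel, cells were lysed for SDS-PAGE fluorescence scan and PARK7 immunoblot.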

A549 [5] = experiment: Cellular protein labelling in human A549 cells assessed as unspecific 55-75 kDa band formation at 5 uM by SDS-PAGE based fluorescence scanning immunoblotting analysis; type: functional, cell-based; procedure, shortened: as §1
[6] = molecular target: T1, Parkinson disease protein 7 (Homo sapiens); experiment: Binding affinity to PARK7 in A549 cells assessed as band shift at 5 uM incubated for 24 hrs by SDS-PAGE based fluorescence scanning immunoblotting analysis
A549 (Homo sapiens) = experiment: Cellular protein labelling in A549 cells assessed as unspecific 55-75 kDa band formation at 5 uM by SDS-PAGE based fluorescence scanning immunoblotting analysis
[7] = molecular target: T2, Protein cereblon/Parkinson disease protein 7 (Homo sapiens) (UniProt Q96SW2+Q99497); experiment: PROTAC activity at CRBN/PARK7 in human A549 cells assessed as induction of PARK7 degradation at 2 uM incubated for 8 hrs by Western blot analysis; type: cell-based
T2 sequence (Q96SW2 whole entry, looked up, one chain of several): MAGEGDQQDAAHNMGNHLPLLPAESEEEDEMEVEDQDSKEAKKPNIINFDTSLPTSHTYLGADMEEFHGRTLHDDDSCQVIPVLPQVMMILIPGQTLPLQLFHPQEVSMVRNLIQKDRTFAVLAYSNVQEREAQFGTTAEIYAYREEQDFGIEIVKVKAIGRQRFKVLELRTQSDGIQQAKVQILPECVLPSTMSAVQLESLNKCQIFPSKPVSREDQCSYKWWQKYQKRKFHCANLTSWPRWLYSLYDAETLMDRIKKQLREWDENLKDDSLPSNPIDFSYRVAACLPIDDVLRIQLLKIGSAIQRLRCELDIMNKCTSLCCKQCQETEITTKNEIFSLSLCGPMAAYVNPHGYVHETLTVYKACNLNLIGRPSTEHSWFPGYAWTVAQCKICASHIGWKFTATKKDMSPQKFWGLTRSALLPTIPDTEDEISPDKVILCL
Procedure, shortened: (§2)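 A549 cells treated the day after seeding with PROTAC (0.1–5 μM) for 8 h. Lysates boiled in LDS with β-mercaptoethanol and run on 4–12% Bis-Tris/MOPS SDS-PAGE. PARK7 immunoblotted and normalized to DMSO; three independent biological replicates, mean ± SD, Student's t test.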

A549 [8] = experiment: Effect on PARK7 protein level in human A549 cells at 5 uM incubated for 8 hrs by TMT-based total proteome profiling; type: functional, cell-based
Procedure, shortened: (§3)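 A549 cells treated 2 days after seeding with 5 μM compound, or DMSO, for 8 h. Lysed in 5% SDS buffer; 100 μg protein reduced, alkylated and trypsin-digested. Peptides TMTpro-labelled, pooled, high-pH fractionated and analysed by nano-LC-MS/MS; fold change and p-value taken against DMSO.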

A549 [9] = experiment: Downregulation of TM7SF3 protein level in human A549 cells at 5 uM incubated for 8 hrs by TMT-based total proteome profiling; type: functional, cell-based; procedure, shortened: as §3
A549 [10] = experiment: Downregulation of DOP1B protein level in human A549 cells at 5 uM incubated for 8 hrs by TMT-based total proteome profiling; type: functional, cell-based; procedure, shortened: as §3
[11] = molecular target: Ubiquitin carboxyl-terminal hydrolase isozyme L1 (Homo sapiens) (UniProt P09936); experiment: Inhibition of UCHL1 in HEK293T cells incubated for 24 hrs by SDS-PAGE based fluorescence scanning Western blot analysis; type: cell-based
Sequence of Ubiquitin carboxyl-terminal hydrolase isozyme L1 (Homo sapiens) (P09936 whole entry, looked up): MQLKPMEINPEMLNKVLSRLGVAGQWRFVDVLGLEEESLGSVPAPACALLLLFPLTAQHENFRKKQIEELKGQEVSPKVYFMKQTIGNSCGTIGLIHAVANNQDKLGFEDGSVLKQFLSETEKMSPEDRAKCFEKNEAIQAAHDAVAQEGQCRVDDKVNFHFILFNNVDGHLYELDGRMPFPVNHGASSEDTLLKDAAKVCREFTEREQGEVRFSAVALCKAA

A549 [12] = experiment: Cytotoxicity in human A549 cells assessed as reduction in cell viability upto 5 uM incubated for 72 hrs by CellTiter-Blue viability assay; type: toxicity, cell-based; details: a549, 72 h
Procedure, shortened: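 A549 cells (5×10^3/well) exposed next day to inhibitor, with DMSO as control. Compound renewed at 36 h, then 36 h more (72 h total). Viability read by CellTiter-Blue, normalized to DMSO and background-corrected.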

[13] = molecular target: T2, Protein cereblon/Parkinson disease protein 7 (Homo sapiens); experiment: PROTAC activity at CRBN/PARK7 in human A549 cells assessed as induction of PARK7 degradation at 0.1 to 5 uM incubated for 8 hrs by Western blot analysis; type: cell-based; details: dose 0.1-5 µM; procedure, shortened: as §2
[14] = molecular target: T2, Protein cereblon/Parkinson disease protein 7 (Homo sapiens); experiment: PROTAC activity at CRBN/PARK7 in human HeLa cells assessed as induction of PARK7 degradation incubated for 8 hrs by Western blot analysis; type: cell-based; details: dose 0.1-5 µM
Procedure, shortened: (§4)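 HeLa, H1299 or MCF7 cells (DMEM, 7.5% FBS) treated with a PROTAC concentration series for 8 h. Lysates analysed by SDS-PAGE and anti-PARK7 immunoblot.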

[15] = molecular target: T2, Protein cereblon/Parkinson disease protein 7 (Homo sapiens); experiment: PROTAC activity at CRBN/PARK7 in human NCI-H1299 cells assessed as induction of PARK7 degradation incubated for 8 hrs by Western blot analysis; type: cell-based; details: dose 0.1-5 µM; procedure, shortened: as §4
[16] = molecular target: T2, Protein cereblon/Parkinson disease protein 7 (Homo sapiens); experiment: PROTAC activity at CRBN/PARK7 in human MCF7 cells assessed as induction of PARK7 degradation incubated for 8 hrs by Western blot analysis; type: cell-based; details: dose 0.1-5 µM; procedure, shortened: as §4
[17] = molecular target: T2, Protein cereblon/Parkinson disease protein 7 (Homo sapiens); experiment: PROTAC activity at CRBN/PARK7 in human A549 cells assessed as induction of PARK7 degradation at 5 uM incubated for 4 to 24 hrs by Western blot analysis; type: cell-based; details: time 4-24 hrs
Procedure, shortened: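 A549 cells exposed to PROTAC at 5 μM for varying times across the 4–24 h window. Lysates analysed by SDS-PAGE and anti-PARK7 immunoblot.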

[18] = molecular target: T2, Protein cereblon/Parkinson disease protein 7 (Homo sapiens); experiment: PROTAC activity at CRBN/PARK7 in human A549 cells assessed as induction of PARK7 degradation at 5 uM preincubated with pomalidomide for 4 hrs followed by compound addition and measured after 8 hrs by Western blot analysis; type: cell-based
Procedure, shortened: (§5)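 A549 cells pretreated 4 h with 5 μM pomalidomide, 5 μM PARK7 inhibitor or 10 μM MG-132, then given PROTAC (5 μM) for a further 8 h. PARK7 level assessed by lysis, SDS-PAGE and immunoblot.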

[19] = molecular target: T2, Protein cereblon/Parkinson disease protein 7 (Homo sapiens); experiment: PROTAC activity at CRBN/PARK7 in human A549 cells assessed as induction of PARK7 degradation at 5 uM preincubated with (R)-1-cyano-N-(5-(2-fluoro-5-(1H-1,2,3-triazol-1-yl)benzoyl)-4,5,6,7-tetrahydrothiazolo[5,4-c]pyridin-2-yl)pyrrolidine-3-carboxamide for 4 hrs followed by compound addition and measured after 8 hrs by Western blot analysis; type: cell-based; procedure, shortened: as §5
[20] = molecular target: T2, Protein cereblon/Parkinson disease protein 7 (Homo sapiens); experiment: PROTAC activity at CRBN/PARK7 in human A549 cells assessed as induction of PARK7 degradation at 5 uM preincubated with MG-132 for 4 hrs followed by compound addition and measured after 8 hrs by Western blot analysis; type: cell-based; procedure, shortened: as §5
[21] = molecular target: T2, Protein cereblon/Parkinson disease protein 7 (Homo sapiens); experiment: PROTAC activity at CRBN/PARK7 in human A549 cells assessed as induction of PARK7 degradation at 5 uM incubated for 8 hrs by TMT-based total proteome profiling; type: cell-based; procedure, shortened: as §3
[22] = molecular target: T1, Parkinson disease protein 7 (Homo sapiens); experiment: Binding affinity to recombinant human PARK7 at 2 uM incubated for 1 hrs by coomassie staining based SDS-PAGE fluorescence scanning analysis relative to control
[23] = molecular target: T1, Parkinson disease protein 7 (Homo sapiens); experiment: Binding affinity to recombinant human PARK7 at 5 uM incubated for 1 hrs by coomassie staining based SDS-PAGE fluorescence scanning analysis relative to control
[24] = molecular target: T1, Parkinson disease protein 7 (Homo sapiens); experiment: Binding affinity to PARK7 in HEK293T cells assessed as band shift at 5 uM incubated for 24 hrs by SDS-PAGE based fluorescence scanning immunoblotting analysis; type: cell-based
Procedure, shortened: (§6)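 Live HEK293T cells (DMEM, 7.5% FBS, 37 °C, 5% CO2) exposed to inhibitor for 24 h, then washed and lysed in Tris/NaCl/0.5% Triton X-100/2 mM TCEP pH 7.5 buffer. Lysate labelled with SulfoCy5 probe JYQ-92 (1 μM, 30 min). Residual PARK7 activity read by SDS-PAGE with Cy5-channel fluorescence scan, then immunoblot for PARK7 with β-actin as loading control.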

[25] = molecular target: T1, Parkinson disease protein 7 (Homo sapiens); experiment: Inhibition of PARK7 in HEK293T cells at 0.1 to 20 uM incubated for 24 hrs by SDS-PAGE based fluorescence scanning analysis; type: cell-based; details: dose 0.1-20 µM; procedure, shortened: as §6
[26] = molecular target: T1, Parkinson disease protein 7 (Homo sapiens); experiment: Binding affinity to PARK7 in HEK293T cells assessed as target engagement at 1 to 5 uM incubated for 24 hrs by SDS-PAGE based fluorescence scanning Western blot analysis; type: cell-based; details: dose 1-5 µM; procedure, shortened: as §6

CC[N+]1=C(/C=C/C=C/C=C2/N(CCCCCC(=O)NCCCc3cn(-c4ccc(F)c(C(=O)N5CCc6nc(NC(=O)[C@@H]7CCN(C#N)C7)sc6C5)c4)nn3)c3ccc(S(=O)(=O)O)cc3C2(C)C)C(C)(C)c2cc(S(=O)(=O)[O-])ccc21
Activity [1]: Dose-Dependent Effect | Activity [2]: 100% | Activity [3]: Active | Drug uptake [4]: Active | Activity (A549 [5]): Active | Activity [6]: Active | Activity (A549 (Homo sapiens)): Active

N#CN1CC[C@@H](C(=O)Nc2nc3c(s2)CN(C(=O)c2cc(-n4cc(COCCOCCOCCNc5cccc6c5C(=O)N(C5CCC(=O)NC5=O)C6=O)nn4)ccc2F)CC3)C1 (stereo partly specified)
Activity [7]: Active

N#CN1CC[C@@H](C(=O)Nc2nc3c(s2)CN(C(=O)c2cc(-n4ccnn4)ccc2F)CC3)C1
Activity (A549 [8]): inactive | Activity (A549 [9]): Active | Activity (A549 [10]): Active | inhibition [11]: inactive | Activity (A549 [12]): Non-Toxic

N#CN1CC[C@@H](C(=O)Nc2nc3c(s2)CN(C(=O)c2cc(-n4cc(COCCOCCNc5cccc6c5C(=O)N(C5CCC(=O)NC5=O)C6=O)nn4)ccc2F)CC3)C1 (stereo partly specified)
Activity [13]: Active | Activity [14]: Dose-Dependent Effect | Activity [15]: Dose-Dependent Effect | Activity [16]: Dose-Dependent Effect | Activity [17]: Active | Activity [18]: inactive | Activity [19]: inactive | Activity [20]: inactive | Activity [21]: Active | Activity (A549 [9]): Active | Activity (A549 [10]): Active

N#CN1CC[C@@H](C(=O)Nc2nc3c(s2)CN(C(=O)c2cccc(S(=O)(=O)N4CCN(C(=O)Cn5cc(COCCOCCOCCNc6cccc7c6C(=O)N(C6CCC(=O)NC6=O)C7=O)nn5)CC4)c2)CC3)C1 (stereo partly specified)
Activity [13]: inactive

N#CN1CC[C@@H](C(=O)Nc2nc3c(s2)CN(C(=O)c2cnc(-c4cccs4)s2)CC3)C1
inhibition [11]: Active

CC[N+]1=C(/C=C/C=C/C=C2/N(CCCCCC(=O)NCCCc3cn(CC(=O)N4CCN(S(=O)(=O)c5cccc(C(=O)N6CCc7nc(NC(=O)[C@@H]8CCN(C#N)C8)sc7C6)c5)CC4)nn3)c3ccc(S(=O)(=O)[O-])cc3C2(C)C)C(C)(C)c2cc(S(=O)(=O)O)ccc21
Activity [1]: Dose-Dependent Effect | Activity [22]: 100% | Activity [3]: Active | Drug uptake [4]: Active | Activity (A549 [5]): Active | Activity [6]: Active | Activity (A549 (Homo sapiens)): Active

N#CN1CC[C@@H](C(=O)Nc2nc3c(s2)CN(C(=O)c2cccc(S(=O)(=O)N4CCOCC4)c2)CC3)C1
inhibition [11]: inactive | Activity (A549 [12]): Non-Toxic

CC1=CC(C)=[N+]2C1=C(CCCCc1cn(CC(=O)N3CCN(S(=O)(=O)c4cccc(C(=O)N5CCc6nc(NC(=O)[C@@H]7CCN(C#N)C7)sc6C5)c4)CC3)nn1)c1c(C)cc(C)n1[B-]2(F)F
Activity [1]: Dose-Dependent Effect | Activity [23]: 100% | Activity [24]: inactive | Activity [3]: inactive

Cc1csc(-c2cccc(C(=O)N3CCc4nc(NC(=O)[C@@H]5CCN(C#N)C5)sc4C3)c2)n1
inhibition [11]: Active

N#CN1CC[C@@H](C(=O)Nc2nc3c(s2)CN(C(=O)CN=[N+]=[N-])CC3)C1
inhibition [25]: inactive

CC(=O)N1CCN(S(=O)(=O)c2cccc(C(=O)N3CCc4nc(NC(=O)[C@@H]5CCN(C#N)C5)sc4C3)c2)CC1
inhibition [11]: inactive | Activity [26]: Active

N#CN1CC[C@@H](C(=O)Nc2nc3c(s2)CN(C(=O)c2cccc(S(=O)(=O)N4CCN(C(=O)Cn5cc(COCCOCCNc6cccc7c6C(=O)N(C6CCC(=O)NC6=O)C7=O)nn5)CC4)c2)CC3)C1 (stereo partly specified)
Activity [13]: inactive

Cc1cc(C(=O)N2CCc3nc(NC(=O)[C@@H]4CCN(C#N)C4)sc3C2)ccc1Br
inhibition [11]: Active

N#CN1CC[C@@H](C(=O)Nc2nc3c(s2)CN(C(=O)c2cccc(-c4ncon4)c2)CC3)C1
inhibition [11]: Active
